Consider 6 molecules from PMC8286339 (ACS chemical biology, 2021).

Assay [1] deals with T1, NTMT1 (Homo sapiens, UniProt Q9BV86).
T1 sequence (Q9BV86 1-223): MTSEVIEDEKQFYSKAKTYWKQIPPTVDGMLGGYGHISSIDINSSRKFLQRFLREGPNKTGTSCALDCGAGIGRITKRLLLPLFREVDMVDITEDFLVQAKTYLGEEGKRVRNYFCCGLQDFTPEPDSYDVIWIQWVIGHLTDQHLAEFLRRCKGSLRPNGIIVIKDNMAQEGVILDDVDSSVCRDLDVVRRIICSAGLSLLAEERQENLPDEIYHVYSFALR
Put plainly: Pull-down from HeLa cell lysates with immobilized probe, anti-NTMT1 Western blot. Type of assay: binding. The note with it: 700 mM NaCl wash. An outline of the steps: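 Lysate was incubated overnight with probe-loaded streptavidin resin, optionally with competitor (10 mM stock) added first; resin alone served as control. Washes used IP buffer, then 700 mM NaCl. Boiled-bead eluates were run on SDS-PAGE and blotted with anti-NTMT1 (1:1000, 4°C overnight) and HRP secondary, with ECL detection.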
In general terms: In western blotting, separated proteins are transferred to a membrane and probed.

Assay [2] deals with T1, NTMT1. Type of assay: binding. Conditions: probe immobilized on streptavidin beads. An outline of the steps: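 Biotinylated probe (100 µM) was loaded overnight onto streptavidin resin in 20 mM Tris, 50 mM KCl, pH 7.5. Purified NTMT1 was bound for 4 h in the same buffer plus 1 mM DTT, then washed until no protein was detected. Elution was stepwise with 500 mM, 1 M, 2 M and 4 M NaCl, moving to the next step once eluate protein approached 0 mg/mL.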

Assay [3] deals with protein N-terminal methyltransferase 1 (NTMT1), purified recombinant (human) (UniProt Q9BV86). Description: SAHH-coupled fluorescence enzyme inhibition assay.
In assay [4] the target is T1, NTMT1. The note with it: read-out: Ki, app; previously developed NTMT1 bisubstrate inhibitors; cited from earlier work.
Assay [5] concerns the target T2, HemK2/KMT9-Trm112 complex (Homo sapiens, UniProt Q9Y5N5).
T2 sequence (Q9Y5N5 1-214): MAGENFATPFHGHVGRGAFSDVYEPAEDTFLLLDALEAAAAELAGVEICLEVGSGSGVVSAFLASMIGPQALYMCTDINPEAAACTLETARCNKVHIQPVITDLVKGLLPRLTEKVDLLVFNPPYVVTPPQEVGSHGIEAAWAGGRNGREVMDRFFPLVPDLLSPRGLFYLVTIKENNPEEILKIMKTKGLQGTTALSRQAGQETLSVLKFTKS
T2 sequence (Q9UI30 1-125 partner): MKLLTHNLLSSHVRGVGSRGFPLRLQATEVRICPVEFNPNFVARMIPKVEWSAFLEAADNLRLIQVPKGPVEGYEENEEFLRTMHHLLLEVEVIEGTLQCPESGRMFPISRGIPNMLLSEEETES
Put plainly: HemK2-Trm112 methylation inhibition assay. Type of assay: biochemical. Conditions: read-out: inhibition of activity.

NAH = SAM mimic in which the sulfonium ion is replaced by a nitrogen atom; C3 = 3-carbon linker to the N-terminal alpha-amine

For the molecule NAH-C3-GPKK-biotin [Probe 6], the “enrichment of NTMT1 from HeLa cell lysates” value in assay [1] was “enriched”. The “salt concentration at which NTMT1 was eluted off the probe” value in assay [2] turned out to be 4 M NaCl.
As for NAH-C3-GPK (compound 3) (peptide), the Ki in assay [3] stood at 0.041 µM.
For the molecule NAH-C3-PPKRIA ({NAH-C3}-PPKRIA-NH2), in assay [4], the Ki was 0.039 ± 0.01 µM.
The term inhibition denotes how much of the control response was suppressed. As to `Nc1ncnc2c1ncn2[C@@H]1O[C@H](C[C@@H](N)CC[C@H](N)C(=O)O)[C@@H](O)[C@H]1O` [sinefungin], the inhibition at 100 µM in assay [5] was about 50%.
For NAH-C4-GPK (compound 4) (peptide), the Ki in assay [3] was determined as 0.044 µM.
For `CC[C@H](C)[C@H](NC(=O)[C@H](CCCNC(=N)N)NC(=O)[C@H](CCCCN)NC(=O)[C@@H]1CCCN1C(=O)CNCCCCN(CC[C@H](N)C(=O)O)C[C@H]1O[C@@H](n2cnc3c(N)ncnc32)[C@H](O)[C@@H]1O)C(=O)N[C@@H](C)C(N)=O` [NAH-C4-GPKRIA], the Ki in assay [4] was 0.00013 ± 4e-05 µM.
